From article PMC7717452 (Journal of Enzyme Inhibition and Medicinal Chemistry, 2020)
“And” between values parts separate entries of the source, which are not always exact repeats. Identical values can stand only once. Like-named read-outs stand apart in the source and are kept apart here. Each block holds one compound with its values, some of them ahead of it.

Assays:
[1] = test system: Mouse macrophages from the cell line J774; test: Cytotoxicity assay; type: cell-based; conditions: 24 h, non-infected J774
Method in brief: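 J774 mouse macrophages were grown in DMEM with 10% FBS and penicillin/streptomycin at 37 °C in humidified 5% CO2. Cells were seeded at 6 × 10^4 cells/mL and exposed the next day for 24 h to test compound at 100 to 0.001 µM (200 µM for one compound). The WST-1 signal was read at A450. % cytotoxicity was calculated against DMSO-treated and untreated cells, and CC50 is given ± σn–1.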

[2] = biological target: T1, LiTryS (Leishmania infantum trypanothione synthetase) (Leishmania infantum, UniProt A4I2Z3); test: TryS activity end-point assay; type: biochemical; conditions: for IC50: ± 2σ, ∼30 assumed for 50 ± 5% inhibition at 30 µM
T1 sequence (A4I2Z3 1-652): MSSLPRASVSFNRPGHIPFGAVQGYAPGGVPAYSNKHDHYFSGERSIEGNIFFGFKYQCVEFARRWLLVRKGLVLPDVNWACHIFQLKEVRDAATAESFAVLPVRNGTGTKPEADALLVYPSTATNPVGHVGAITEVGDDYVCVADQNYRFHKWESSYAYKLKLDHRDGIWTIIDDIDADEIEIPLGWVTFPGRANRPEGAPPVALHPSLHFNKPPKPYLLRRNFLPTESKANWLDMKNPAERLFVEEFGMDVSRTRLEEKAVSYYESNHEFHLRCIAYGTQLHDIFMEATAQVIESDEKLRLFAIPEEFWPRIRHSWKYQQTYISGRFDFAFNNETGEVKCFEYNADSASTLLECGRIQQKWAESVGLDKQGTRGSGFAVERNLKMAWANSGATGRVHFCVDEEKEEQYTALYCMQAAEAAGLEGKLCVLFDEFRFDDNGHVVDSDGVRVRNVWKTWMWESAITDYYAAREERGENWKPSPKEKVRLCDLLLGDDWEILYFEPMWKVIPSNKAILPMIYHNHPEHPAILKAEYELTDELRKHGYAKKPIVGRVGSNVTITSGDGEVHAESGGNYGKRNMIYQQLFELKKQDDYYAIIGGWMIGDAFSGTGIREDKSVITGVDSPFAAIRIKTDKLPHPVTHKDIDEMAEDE
Method in brief: (§1)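 Recombinant TryS end-point assay in 100 mM HEPES pH 7.4 with 5 mM DTT, 10 mM MgSO4 and 0.5 mM EDTA. ATP was 150 µM and spermidine 2 mM. GSH was 0.25 mM for LiTryS, 0.05 mM for TbTryS and 0.57 mM for TcTryS. Enzyme started the reaction and BIOMOL Green stopped it after 15 min. A650 was read after 20 min at room temperature. Values were corrected with no-enzyme blanks and for compound interference with phosphate. At least quadruplicates; IC50 is given ± 2σn-1.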

TbTryS = biological target: T2, TbTryS (Trypanosoma brucei brucei, UniProt Q8IEX1); test: TryS activity end-point assay; type: biochemical
T2 sequence (Q8IEX1 1-627): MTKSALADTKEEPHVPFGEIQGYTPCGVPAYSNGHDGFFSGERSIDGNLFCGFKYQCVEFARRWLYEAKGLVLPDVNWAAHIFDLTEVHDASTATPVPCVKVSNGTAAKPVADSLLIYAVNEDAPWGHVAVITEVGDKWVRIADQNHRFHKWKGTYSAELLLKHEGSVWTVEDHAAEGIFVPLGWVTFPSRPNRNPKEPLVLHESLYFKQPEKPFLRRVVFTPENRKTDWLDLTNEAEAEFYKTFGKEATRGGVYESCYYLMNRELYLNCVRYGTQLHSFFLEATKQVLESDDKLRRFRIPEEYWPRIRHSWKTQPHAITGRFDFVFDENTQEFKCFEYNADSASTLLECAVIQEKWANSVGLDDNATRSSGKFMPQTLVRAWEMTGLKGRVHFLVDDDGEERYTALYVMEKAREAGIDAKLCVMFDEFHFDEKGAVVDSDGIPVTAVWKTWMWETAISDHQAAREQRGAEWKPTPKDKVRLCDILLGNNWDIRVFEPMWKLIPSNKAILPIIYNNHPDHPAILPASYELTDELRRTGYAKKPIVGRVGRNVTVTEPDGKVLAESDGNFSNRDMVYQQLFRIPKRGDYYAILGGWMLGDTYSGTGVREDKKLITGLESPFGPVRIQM
Method in brief: as §1

TcTryS = biological target: T3, TcTryS (Trypanosoma cruzi, UniProt Q9GT49); test: TryS activity end-point assay; type: biochemical; conditions: for IC50: IC50 value, TcTryS, ± 2σ, ~30 assumed for 50 ± 5% inhibition at 30 µM
T3 sequence (Q9GT49 1-647): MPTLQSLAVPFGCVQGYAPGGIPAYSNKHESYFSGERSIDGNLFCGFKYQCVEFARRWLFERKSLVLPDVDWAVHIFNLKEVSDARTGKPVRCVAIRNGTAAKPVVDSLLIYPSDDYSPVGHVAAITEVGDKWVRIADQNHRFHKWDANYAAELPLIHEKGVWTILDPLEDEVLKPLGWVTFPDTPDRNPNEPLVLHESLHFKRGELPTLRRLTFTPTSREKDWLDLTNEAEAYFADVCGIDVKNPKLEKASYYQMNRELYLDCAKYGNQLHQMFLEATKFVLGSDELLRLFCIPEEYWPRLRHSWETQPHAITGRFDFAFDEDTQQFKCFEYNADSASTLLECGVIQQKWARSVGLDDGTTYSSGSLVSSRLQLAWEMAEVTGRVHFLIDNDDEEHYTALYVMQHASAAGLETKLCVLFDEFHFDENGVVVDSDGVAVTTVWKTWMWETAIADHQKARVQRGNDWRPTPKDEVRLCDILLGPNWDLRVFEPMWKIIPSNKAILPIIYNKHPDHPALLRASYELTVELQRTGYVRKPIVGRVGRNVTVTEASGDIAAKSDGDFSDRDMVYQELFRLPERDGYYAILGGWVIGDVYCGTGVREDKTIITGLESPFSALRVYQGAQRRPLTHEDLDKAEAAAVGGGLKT
Method in brief: as §1

[3] = test system: L. braziliensis amastigotes; test: Macrophage infection assay, L. braziliensis amastigotes; type: cell-based, Leishmania braziliensis; conditions: for SI, L. braziliensis amastigotes: selectivity index, macrophage CC50 and amastigote EC50
Method in brief: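 J774 macrophages were plated on coverslips at 1 × 10^5 cells/mL in DMEM with 1% FBS. They were infected with stationary-phase L. braziliensis promastigotes (MHOM/BR/01/BA788; 1:20) for 2 h at room temperature, then 22 h at 35 °C. After washing, cells got test compound (5 or 10 µM, or 10–0.01 µM) in 1% DMSO for 24 h at 37 °C and 5% CO2. Cells were EtOH-fixed and DAPI-stained, and 100–200 macrophages were imaged. % infected cells is relative to DMSO.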

L. infantum amastigotes = test: Macrophage infection assay, L. infantum amastigotes; type: cell-based, Leishmania infantum; conditions: for SI, L. infantum amastigotes: selectivity index, macrophage CC50 and amastigote EC50
Method in brief: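 J774 macrophages on coverslips (1 × 10^5 cells/mL, DMEM with 1% FBS) were infected with stationary-phase L. infantum promastigotes (1:20) for 2 h at room temperature, then 22 h at 37 °C. After washing, test compound (10–0.01 µM, up to seven concentrations, at least duplicates, 1% DMSO) was added for 24 h at 37 °C. DAPI-stained infected cells were counted by microscopy relative to DMSO. EC50 came from a four-parameter sigmoid fit.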

LiTryS [4] = biological target: T4, LiTryS (Leishmania infantum, UniProt A4I2Z3); conditions: read-out: Ki, nucleotide-binding site of the enzyme; ADP; cited from earlier work
T4 sequence (A4I2Z3 1-652): T1 sequence (A4I2Z3 1-652)

LiTryS [5] = biological target: T4, LiTryS; test: Kinetic assays for LiTryS; type: biochemical; conditions: double reciprocal plots
Method in brief: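 LiTryS in 100 mM HEPES pH 7.4, 10 mM MgSO4, 0.5 mM EDTA, 5 mM DTT at 28 °C. Enzyme-started, linear 15 min, colorimetric stop, A650 after 20 min. Variable GSH 100–3 µM (SP 13 mM, ATP 200 µM); ATP 200–6 µM (SP 13 mM, GSH 250 µM); SP 13–0.41 mM or GSP 250–7.8 µM (ATP 200 µM, GSH 250 µM).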

[6] = test system: L. infantum amastigotes (WT and sKO); test: Intracellular low molecular mass thiols, amastigotes in J774 macrophages; type: cell-based, Leishmania infantum; conditions: 1 µM, 24 h, vs non-treated control
Method in brief: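 J774 macrophages at 50% confluence were infected with stationary-phase L. infantum WT or single knockout promastigotes (1:40) for 2 h at room temperature, then 22 h at 37 °C. After washing, cells were treated or not with 1 µM test compound for 24 h. Thiols were reduced with NaBH4, labelled with monobromobimane, then separated by C18 HPLC against standards. Non-infected macrophage GSH was subtracted, and values are fold-change versus non-treated. At least duplicates; t-test.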

[7] = test system: L. infantum promastigotes (WT and TryS sKO); test: Intracellular low molecular mass thiols, promastigotes; type: cell-based, Leishmania infantum; conditions: 7 µM, 24 h
Method in brief: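 L. infantum promastigotes (MHOM MA67I7MAP263, WT or TryS single knockout) were seeded at 5 × 10^5/mL in RPMI at 28 °C with 7 µM test compound or 1% DMSO for 24 h. Thiols were reduced with 70 mM NaBH4 in 40 mM HEPES pH 8.0, labelled with 2 mM monobromobimane (70 °C, 3 min) and acid-extracted. They were separated by C18 HPLC against GSH/T(SH)2 standards (2.5–75 nmol), and peak areas are given as % of untreated WT. At least duplicates; unpaired t-test.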

[8] = 30 µM, NA = not active (enzyme activity > 95%)

SMILES: O=C1Cc2c([nH]c3ccc(Br)cc23)-c2ccc(Cl)cc2N1 [Compound 1, 3-Chlorokenpaullone]
- % cytotoxicity at 200 µM, macrophages ([1]; 200 µM): 0 at 200 µM %
- % TryS inhibition at 30 µM, LiTryS [2, 8]: inactive
- % TryS inhibition at 30 µM, TbTryS (TbTryS; [8]): inactive
- % TryS inhibition at 30 µM, TcTryS (TcTryS; [8]): inactive

SMILES: C[C@@H]1[C@H](O)[C@@H](C)/C=C/C=C/C=C/C=C/C=C/C=C/C=C/[C@H](O[C@@H]2O[C@H](C)[C@@H](O)[C@H](N)[C@@H]2O)C[C@@H]2O[C@](O)(C[C@@H](O)C[C@@H](O)[C@H](O)CC[C@@H](O)C[C@@H](O)CC(=O)O[C@H]1C)C[C@H](O)[C@H]2C(=O)O [Amphotericin B, reference compound]
- SI, L. braziliensis amastigotes [3]: 59
- SI, L. infantum amastigotes (L. infantum amastigotes): 100

SMILES: Nc1ncnc2c1ncn2[C@@H]1O[C@H](COP(=O)(O)OP(=O)(O)O)[C@@H](O)[C@H]1O [ADP]
- Ki (LiTryS [4]): 90 µM

SMILES: Cl.O=C(CN1C(=O)Cc2c([nH]c3ccc(Br)cc23)-c2ccc(Cl)cc21)N1CCNCC1 [Compound 20]
- % infection by L. braziliensis at 5 µM ([3]; 5 µM, 24 h, relative to infected non-treated macrophages): 15% and 15 ± 1 at 5 µM %
- SI, L. braziliensis amastigotes [3]: ≥ 21
- CC50 ([1]; read-out: CC50, macrophages): 8.1 ± 0.1 µM
- IC50 ([2]; IC50 value, LiTryS): 0.3 µM
- Inhibition mode with respect to ATP and GSH (LiTryS [5]; ATP or GSH variable): uncompetitive inhibition
- Inhibition mode with respect to SP and GSP (LiTryS [5]; SP or GSP variable): competitive inhibition
- GSH accumulation, WT amastigotes [6]: 16 fold
- GSH accumulation, sKO amastigotes [6]: 10 fold
- T(SH)2 depletion, WT amastigotes [6]: about 40%
- T(SH)2 depletion, sKO amastigotes [6]: ~82%
- T(SH)2 decrease, WT promastigotes ([7]; WT cells): 88%
- T(SH)2 content, sKO promastigotes ([7]; sKO cells, detection limit 0.5 nmol T(SH)2/100 million cells): undetectable
- IC50 (TbTryS; IC50 value, TbTryS, ± 2σ, ~30 assumed for 50 ± 5% inhibition at 30 µM): ~30 µM
- SI, L. infantum amastigotes (L. infantum amastigotes): 9

Now from value to compound, other results behind:

- IC50 ([2]; read-out: IC50 value, LiTryS): 0.4 ± 0.1 µM
- EC50 (L. infantum amastigotes; read-out: EC50, amastigotes L. infantum, intracellular amastigotes in J774, 24 h): 1 ± 0.5 µM
SMILES: CN1CCN(C(=O)CN2C(=O)Cc3c([nH]c4ccc(Br)cc34)-c3ccc(Cl)cc32)CC1 [Compound 21, 9-Bromo-3-chloro-5-[2-(4-methylpiperazin-1-yl)-2-oxoethyl]-7,12-dihydrobenzo[2,3]azepino[4,5-b]indol-6(5H)one]
- % infection by L. braziliensis at 10 µM ([3]; 10 µM, 24 h, relative to infected non-treated macrophages): 65 ± 7%
- SI, L. braziliensis amastigotes [3]: 5

- IC50 ([2]; IC50 value, LiTryS): ~30 µM
- IC50 (TcTryS): 20 µM
SMILES: CC(C)(C)OC(=O)N1CCN(CCNC(=O)CN2C(=O)Cc3c([nH]c4ccc(Br)cc34)-c3ccc(Cl)cc32)CC1 [Compound 34]

- IC50 ([2]; IC50 value, LiTryS): ~30 µM
- IC50 (TcTryS): 25 µM
SMILES: CC(C)(C)OC(=O)NCCCCNC(=O)CN1C(=O)Cc2c([nH]c3ccc(Br)cc23)-c2ccc(Cl)cc21 [Compound 36]
